Screens from PubChem BioAssay.
Only some compounds are listed: those with a hit (about 2.3% of all), similar ones and a draw of the others.
ADAM17 inh – inhibitors of human ADAM17; recombinant ADAM17, EDANS/DABCYL FRET peptide cleavage; inhibition, % at 6.95 µM; AID 720648; 370,000 tested, 0.83% active; P78536;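 active means inhibition above the mean of compounds lying between control limits plus 3 SD, set per campaign, cut at about 8.5% in these data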;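 further: 0% = DMSO-only wells as the low control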
PLCg1 inh – PLC-gamma1 (human) inhibition, primary screen | purified PLC-gamma1, fluorogenic substrate, fluorescence | inhibition, % at 12.2 µM | 370,000 tested, 0.84% active | AID 720700; in the data active means inhibition above about 9.5%
Tn7 DDE FP – DD(E)-Tn7 binding inhibition, primary FP screen. FP displacement of FITC-Tn7 peptide from fibrin DD(E); 0% = median of compound wells per plate. P02675. inhibition, % at 8.3 µM. AID 720508. 370,000 tested, 0.13% active;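 active means inhibition above the mean of compounds falling within the control limits plus 3 SD of them, cut at about 14% in these data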;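 further: 0% = plate median of compound wells and 100% = 10 µM Aha-Tn7 peptide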
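System: human fibrin DD(E); quantity: Fibrin-DD(E) at 2 µM final; also added: fluorescent Tn7 probe at 0.1 µM; compound dosing: single nominal test concentration of 8.3 µM per compound; schedule: 10 min preincubation, 3 h with tracer, room temperature; detection: fluorescence polarization of the labelled Tn7 tracer; repeats: one replicate per compound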
Tn6 DDE FP – disrupts Tn6 cyclic peptide binding to fibrin D-Dimer-E complex | P02675 | 370,000 tested, 0.21% active | inhibition, % at 8.3 µM | Fibrin DD(E) TRITC-Tn6 fluorescence polarization displacement;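 active means inhibition above a per-campaign cutoff: mean of compounds within control limits plus 3 SD, cut at about 15% in these data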;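 further: 0% = median of all compound wells on the plate and 100% = blocking peptide control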
ADAM10 inh – inhibits human ADAM10; recombinant ADAM10, EDANS/DABCYL FRET peptide cleavage, 3 h; 370,000 tested, 0.62% active; O14672; inhibition, % at 7 µM;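 active means inhibition above a per-campaign cutoff equal to the mean of compounds falling between control-based bounds plus 3 SD, cut at about 20% in these data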;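 further: 0% = DMSO wells while the 100% control is not disclosed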
Target sequence (O14672 214-748 limits assumed): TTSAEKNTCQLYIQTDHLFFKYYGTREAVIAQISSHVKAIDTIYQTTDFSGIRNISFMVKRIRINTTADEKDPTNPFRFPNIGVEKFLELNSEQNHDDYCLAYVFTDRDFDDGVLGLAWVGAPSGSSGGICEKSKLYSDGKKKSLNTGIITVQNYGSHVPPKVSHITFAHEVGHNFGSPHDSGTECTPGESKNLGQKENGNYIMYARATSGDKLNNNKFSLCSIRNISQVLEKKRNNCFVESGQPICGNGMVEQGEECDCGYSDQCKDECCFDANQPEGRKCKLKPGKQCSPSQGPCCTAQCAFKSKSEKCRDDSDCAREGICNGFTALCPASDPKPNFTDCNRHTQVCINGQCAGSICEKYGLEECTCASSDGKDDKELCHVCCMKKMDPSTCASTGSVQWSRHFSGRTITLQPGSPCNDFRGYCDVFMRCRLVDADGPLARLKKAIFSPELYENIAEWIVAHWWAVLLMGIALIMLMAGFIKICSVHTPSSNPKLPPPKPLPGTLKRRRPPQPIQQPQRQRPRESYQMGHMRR
PLCb3 inh – inhibitors of human phospholipase C beta3 | Purified PLC-beta3, fluorogenic substrate, fluorescence | inhibition, % at 12.2 µM | 370,000 tested, 0.18% active; in the data active means inhibition above about 11%;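 further: 0% = median of compound wells on plate and 100% = full blocker control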
ADAM10 counter – inhibits human ADAM10 in ADAM17 exosite counter-screen. shares compounds with ADAM17 inh. recombinant ADAM10, EDANS/DABCYL FRET peptide cleavage, 3 h. inhibition, % at 6.95 µM. 2,900 tested, 47% active. AID 743256;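 active means mean inhibition over the triplicate runs exceeds the activity threshold set in the earlier primary screen, cut at about 20% in these data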;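 further: 0% = DMSO wells and 100% = marimastat wells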
ADAM17 confirm – human ADAM17 inhibition, confirmation; inhibition, % at 6.95 µM; 2,900 tested, 65% active; recombinant ADAM17, EDANS/DABCYL QFRET peptide cleavage; shares compounds with ADAM17 inh;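 active means mean inhibition across replicates above the hit cutoff set in the primary screen, cut at about 8.5% in these data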;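 further: 0% = DMSO wells and 100% = marimastat wells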
An asterisk follows results filed as active; . = no result given.

SMILES | ADAM17 inh | PLCg1 inh | Tn7 DDE FP | Tn6 DDE FP | ADAM10 inh | PLCb3 inh | ADAM10 counter | ADAM17 confirm
O=S1(=O)CCSC[C@@H](CNCc2ccco2)N1 | -7 | -3 | 2 | -4 | -15 | 1 | . | .
CC(C)(C)N(Cc1ccccc1)C(=O)CSc1nc2ccccc2c(=O)[nH]1 | 9.0* | 6 | 5 | 1 | 16 | 1 | 10 | 6
Cc1noc(C)c1NC(=O)Nc1cccc2c1O[C@H](CN(C)S(=O)(=O)c1ccc(F)cc1)[C@@H](C)CN([C@H](C)CO)C2=O | 11* | 8 | -4 | 0 | 3 | 5 | 3 | 2
COc1cccc(N2CCN(C(=O)CSc3nc4ncccc4[nH]3)CC2)c1 | 1 | 0 | 1 | 2 | -1 | 3 | . | .
COC(=O)C1CN(C2CC2)CCS(=O)(=O)N1Cc1cn(Cc2ccc(Cl)cc2)nn1 (centres undefined) | 1 | 0 | 5 | 10 | -3 | 0 | . | .
O=C(O)CNCC1COc2ccccc2O1 (centres undefined) | -1 | -1 | -2 | -3 | 3 | 6 | . | .
Cc1ccc(-c2nnc(SCC(=O)N/N=C/c3ccccc3C(=O)O)n2-c2ccc(C)cc2)cc1 | 1 | 0 | -6 | -4 | 5 | -5 | . | .
N#CC1(Cc2ccccc2Cl)c2ccccc2C=CN1C(=O)c1ccccc1 (centres undefined) | 11* | 0 | -6 | -6 | 15 | 0 | 14 | 9.3*
N#CCc1ccc(NS(=O)(=O)c2ccc(C3CCCCC3)cc2)cc1 | 10.0* | 0 | -6 | -4 | 15 | -1 | 24* | 10*
CC(C)c1ccc(S(=O)(=O)Nc2ccc3c(c2)OCO3)cc1 | 12* | 4 | -6 | 6 | 8 | 1 | 8 | 6
NC1=C(Cl)C(=O)c2ccccc2C1=O | 0 | 5 | -1 | 7 | -12 | 8 | . | .
Cc1cc(C(=O)COC(=O)CC2Sc3ccccc3NC2=O)c(C)n1-c1ccc(Br)cc1 (centres undefined) | 8.8* | -2 | 7 | -5 | 13 | -3 | 7 | 8
S=C(NCc1ccccc1)NCc1cccc(CNC(=S)NCc2ccccc2)c1 | 9.3* | 5 | -8 | 1 | 13 | 2 | 22* | 14*
O=C(NCCc1ccc(F)cc1)c1ccc2c(c1)ncn2C1CCCCC1 | 2 | -2 | -1 | -3 | 0 | -1 | . | .
COC(=O)[C@H]1C[C@@]2(n3ccc4ccccc43)c3ccccc3N[C@H]2N1 | -6 | -4 | -2 | 3 | -8 | -4 | . | .
C=CC[C@@H]1NN2C(=O)[C@@H](CCc3ccccc3)[C@@H]3c4ccccc4C=NN3[C@@H]2c2ccccc21 | 0 | 2 | 6 | -3 | 3 | -4 | . | .
COc1ccc(NC(=O)COc2ccccc2Cc2ccccc2)cc1S(N)(=O)=O | 11* | 6 | -7 | -6 | 19 | -5 | 8 | 2
Cc1onc(-c2ccccc2Cl)c1C(=O)NC(=S)Nc1ccc(C(C)C)cc1 | 3 | 3 | -5 | 4 | 9 | -5 | . | .
COc1ccc(-c2cc(C3CCN(c4ccc(C(C)=O)cc4[N+](=O)[O-])CC3)[nH]n2)cc1 | 13* | 6 | -4 | -2 | 33* | 3 | 32* | 19*
O=C(c1ccc(NC2=NC3CS(=O)(=O)CC3S2)cc1)N1CCN(c2ccccc2F)CC1 (centres undefined) | -3 | 1 | -4 | -3 | 0 | 1 | . | .
Cc1ccc(NC(=O)CN2C(=O)NC(Cc3c[nH]c4ccccc34)C2=O)cc1S(=O)(=O)N1CCCCC1 (centres undefined) | 11* | 3 | -2 | -5 | 19 | 6 | 22* | 14*
CN(C)CC(=O)N[C@H]1C[C@@H]2O[C@H](CO)CC[C@@H]2O[C@@H]1CCc1ccc(-c2ccc(F)cc2)cc1 | -4 | 3 | -7 | 1 | -5 | -4 | . | .
O=C(CSc1nc2ccccc2n1Cc1ccccc1Cl)NN=C/C(Br)=C/c1ccccc1 | 1 | -1 | -4 | -8 | -4 | -1 | . | .
Cc1ccccc1OCC(=O)Nc1ccc(C)c(S(=O)(=O)N2CCCCCC2)c1 | 8.7* | 9 | 3 | -3 | 12 | 10 | 26* | 13*
O=C(Cc1cccs1)Nc1nc(-c2ccc(F)c(F)c2)cs1 | 2 | 0 | 0 | -6 | 11 | -3 | . | .
SMILES | ADAM17 inh | PLCg1 inh | Tn7 DDE FP | Tn6 DDE FP | ADAM10 inh | PLCb3 inh | ADAM10 counter | ADAM17 confirm
CN(CCOC(=O)c1occ2ccccc12)C1CN(Cc2cn(Cc3ccccc3Cl)nn2)S(=O)(=O)C1 (centres undefined) | -6 | -1 | 0 | -2 | -8 | 2 | . | .
CC(C)=CCc1c2c(c3occ(-c4ccc(O)cc4)c(=O)c3c1O)C=CC(C)(C)O2 | 9.5* | 5 | -2 | -10 | 19 | 6 | 21* | 15*
COC(=O)N1CCC[C@H]1c1cccc2[nH]cc(C)c12 | -5 | -1 | 1 | -2 | -14 | -6 | . | .
COC(=O)C[C@H]1CC[C@@H]2[C@H](COc3ccc(NC(=O)c4cnccn4)cc3C(=O)N2C)O1 | -1 | 1 | -2 | -4 | 0 | 1 | . | .
COc1cc(C)ccc1C(=O)N1CCC(Oc2cccnc2)CC1 | -5 | 1 | 2 | 4 | -2 | -2 | . | .
CCOC1=C2[C@@H](CN(S(=O)(=O)c3ccc(C)cc3)[C@H]2c2cccc3ccccc23)[C@H]2C(=O)N(CC)C(=O)[C@H]2C1 | 0 | 1 | 1 | 0 | -3 | 2 | . | .
CC[C@@H]1C=C(C(=O)O)[C@H](c2ccc(Cl)cc2)N1S(=O)(=O)c1ccc(C)cc1 | 8.6* | 1 | -2 | 0 | 1 | 1 | 10 | 5
COc1ccc(/C=C/S(=O)(=O)NCCc2ccccc2)c(CNC(=O)OC(C)(C)C)c1 | 2 | -4 | 5 | 3 | 9 | -4 | . | .
CN1CCN(C(c2ccccn2)c2cc(Cl)c3cccnc3c2O)CC1 (centres undefined) | 18* | -19 | 1 | 5 | 2 | -42 | 43* | 45*
O=S(Cc1ccc(Br)cc1)Cc1nnc(SCc2ccc(Cl)cc2)n1-c1ccccc1 (centres undefined) | 8.6* | 0 | 9 | 6 | 18 | 0 | 27* | 15*
O=C(CSc1nnc(NC(=O)c2cccc(F)c2)s1)NCc1ccco1 | 8.6* | -3 | 6 | 4 | 7 | -7 | -7 | -2
O=C(CSc1nnc(-c2cccnc2)n1-c1ccccc1)Nc1ccc(OCc2ccccc2)cc1 | 4 | -1 | 10 | -3 | 7 | 3 | . | .
